One experiment concerns the target Fe(II) center in SadX. The experiment is described as follows: UV-vis titration of anion binding. Particulars: SadX-His/Fe(II)/αKG, 100 mM HEPES pH 7.5. The method, boiled down:
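Anaerobic (N₂ glovebox, degassed buffer): SadX-His (0.51 mM, 0.5 μmol) plus FeSO₄ (0.375 μmol) in 100 mM HEPES pH 7.5, 23 °C, quartz cuvette. αKG (5 μmol) added, then anion salt (10–200 mM stocks). Spectra 350–800 nm, dilution-corrected. Difference spectra taken versus initial SadX-His/Fe(II) and zeroed at 800 nm. λmax absorbances fitted to single-site saturation binding for KD.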

Experiment [1] deals with SadX. The experiment is classed as biochemical. Particulars: for Km: KM for salt; for Km / kcat: hydroxylation of 1a (1 mM) to give 1b by 0.5 μM SadX, varying [salt]; for Kinetic behaviour of 1b formation as a function of salt concentration: saturating 1a (1 mM), SadX.
The test system of experiment [2] is SadX. Kind of experiment: Steady state kinetic analysis of SadX with varying concentrations of 1a. The format is biochemical.
In experiment [3] the test system is SadX. Kind of experiment: SadX activity assay: conversion of 1a in the presence of salts. Particulars: 10 μM SadX, 1 mM 1a, 50 mM salt, overnight, room temperature. The format is biochemical.

Like-named read-outs stand apart in the source and are kept apart here.

From paper PMC9789792 (Inorganic chemistry, 2022) come the findings set out here.

For `[N-]=[N+]=[N-].[Na+]` [NaN3], the Kd (commonly a measure of binding affinity in units of concentration) on Fe(II) center in SadX (Blue-shifted Absorbance) came to 2650 µM. The Kd on Fe(II) center in SadX (Red-shifted Absorbance) is 600 µM. In the experiment with SadX [1], the Km (commonly the substrate concentration at which the rate is half of its maximum) turned out to be 14 µM; the kcat (in general, the maximal rate divided by the concentration of active sites) stood at 0.953 s⁻¹; the “Kinetic behaviour of 1b formation as a function of salt concentration” value (from here on “Kinetic behaviour of 1b formation”) is “exhibit saturation kinetics”. In addition, in the experiment with SadX [2] (SadX, hydroxylation of 1a), the “Fold by which hydroxylation kcat/KM exceeds WT SadA” value turned out to be 12 fold. Besides, in the experiment with SadX [2] (azidation of 1a by SadX to give 1eN3, varying [1a]), the kcat is given as 8.72 10^−3 s^−1.

In the case of `F[P-](F)(F)(F)(F)F.[NH4+]` [NH4PF6], in the experiment on SadX [1], the “Kinetic behaviour of 1b formation” value was “does not follow Michaelis Menten kinetics”. Besides, in the experiment on SadX [3], the “Conversion of 1a (to 1b)” value is “trace conversion”.

In the case of `CC(=O)O` [acetate], in the experiment with SadX [3], the “Conversion of 1a (to 1b)” value is “low conversion”.

Turning to `[Cl-].[Na+]` [NaCl], the Kd on Fe(II) center in SadX (Blue-shifted Absorbance) worked out at 600 µM. The Kd on Fe(II) center in SadX (Red-shifted Absorbance) is 490 µM. In the experiment on SadX [1], the Km amounted to 4160 µM, the kcat came to 0.197 s⁻¹ and the “Kinetic behaviour of 1b formation” value was “exhibit saturation kinetics”.

Take bromide: the “Conversion of 1a (to 1b)” value with SadX [3] is recorded as “significantly lower conversion”.

In the case of `N#C[O-].[Na+]` [cyanate], the “Conversion of 1a (to 1b)” value with SadX [3] is recorded as “high conversion”.

Regarding `[Cs+].[F-]` [CsF], at Fe(II) center in SadX (Blue-shifted Absorbance), the Kd worked out at 460 µM. In addition, the Kd at Fe(II) center in SadX (Red-shifted Absorbance) came to 450 µM. For the same molecule, in the experiment on SadX [1], the Km came to 12000 µM and the kcat was found to be 0.357 s⁻¹. For the same molecule, the “Fold improved kcat/KM relative to that in the absence of salt” value with SadX [2] (SadX, hydroxylation of 1a) was determined as 16 fold.

For `O=C[O-].[Na+]` [NaOC(O)H], the Kd on Fe(II) center in SadX (Blue-shifted Absorbance) is 530 µM. Besides, the Kd at Fe(II) center in SadX (Red-shifted Absorbance) was 470 µM. Moreover, in the experiment with SadX [1], the Km was determined as 450 µM and the kcat stood at 0.122 s⁻¹.
